{"source": "ChEMBL document CHEMBL4819096", "about": "“Antibacterial activity of noscapine analogs” (Bioorg Med Chem Lett, 2021)", "key": {"Aeromonas": {"system": "Aeromonas", "experiment": "Antibacterial activity against Aeromonas sp. O9 assessed as inhibition of bacterial growth measured after 16 to 20 hrs by two-fold serial microbroth dilution method", "type": "functional, organism-based", "conditions": "time 16-20 hrs", "summary_of_the_method": "(§1)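 Broth microdilution in LB and M9 medium. Inoculum adjusted to about 5 × 10⁵ cells/ml. Compound diluted twofold serially in microplate wells, then plates covered and incubated at 37 °C with shaking. Growth read as OD600. MIC taken as the lowest concentration giving no growth after 16–20 h.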"}, "[1]": {"experiment": "Cytotoxicity against human HEK293 cells assessed as reduction in cell viability measured after 28 hrs by PrestoBlue reagent based fluorescence analysis", "summary_of_the_method": "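HEK293 cells seeded at 25*10³ per well in DMEM with 10% FBS, 2 mM L-Glu and 50 µg/ml gentamicin. Cells held 24 h at 37 °C, 5% CO2 before compound was added (final DMSO 0.1%), then incubated 28 h. Viability read by PrestoBlue fluorescence at 590 nm, expressed relative to 0.1% DMSO control (100%). CC50 derived by curve fitting.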"}, "Escherichia coli [2]": {"system": "Escherichia coli", "experiment": "Antibacterial activity against ampicillin/cefotaxime/tetracycline/ceftriaxone-resistant Escherichia coli mx7 assessed as inhibition of bacterial growth measured after 16 to 20 hrs by two-fold serial microbroth dilution method", "type": "functional, organism-based", "conditions": "time 16-20 hrs", "summary_of_the_method": "(§2)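 Broth microdilution MIC in LB and M9 medium. Inoculum adjusted to about 5 × 10⁵ cells/ml. Compound serially diluted twofold. Plates covered and incubated at 37 °C with shaking. OD600 read; MIC taken as the lowest concentration giving no growth after 16–20 h.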"}, "Citrobacter koseri": {"system": "Citrobacter koseri", "experiment": "Antibacterial activity against Citrobacter koseri R38 assessed as inhibition of bacterial growth measured after 16 to 20 hrs by two-fold serial microbroth dilution method", "type": "functional, organism-based", "conditions": "time 16-20 hrs", "summary_of_the_method": "as §1"}, "Staphylococcus aureus": {"system": "Staphylococcus aureus", "experiment": "Antibacterial activity against Fosfomycin resistant Staphylococcus aureus ATCC USA 206 assessed as inhibition of bacterial growth measured after 16 to 20 hrs by two-fold serial microbroth dilution method", "type": "functional, organism-based", "conditions": "time 16-20 hrs", "summary_of_the_method": "as §2"}, "Bacillus subtilis": {"system": "Bacillus subtilis", "experiment": "Antibacterial activity against Bacillus subtilis 3HM assessed as inhibition of bacterial growth measured after 16 to 20 hrs by two-fold serial microbroth dilution method", "type": "functional, organism-based", "conditions": "time 16-20 hrs", "summary_of_the_method": "as §1"}, "Morganella morganii": {"system": "Morganella morganii", "experiment": "Antibacterial activity against Morganella morganii R36 assessed as inhibition of bacterial growth measured after 16 to 20 hrs by two-fold serial microbroth dilution method", "type": "functional, organism-based", "conditions": "time 16-20 hrs", "summary_of_the_method": "as §1"}, "Escherichia coli [3]": {"system": "Escherichia coli", "experiment": "Antibacterial activity against Escherichia coli assessed as inhibition of bacterial growth measured after 16 to 20 hrs by two-fold serial microbroth dilution method", "type": "functional", "conditions": "time 16-20 hrs", "summary_of_the_method": "as §1"}, "Proteus vulgaris": {"system": "Proteus vulgaris", "experiment": "Antibacterial activity against Proteus vulgaris O41 assessed as inhibition of bacterial growth measured after 16 to 20 hrs by two-fold serial microbroth dilution method", "type": "functional, organism-based", "conditions": "time 16-20 hrs", "summary_of_the_method": "as §1"}, "Escherichia coli [4]": {"system": "Escherichia coli", "experiment": "Antibacterial activity against Escherichia coli ATCC25922 assessed as inhibition of bacterial growth measured after 16 to 20 hrs by two-fold serial microbroth dilution method", "type": "functional, organism-based", "conditions": "ATCC 25922, time 16-20 hrs", "summary_of_the_method": "as §1"}, "Enterobacter": {"system": "Enterobacter", "experiment": "Antibacterial activity against Enterobacter sp. O54 assessed as inhibition of bacterial growth measured after 16 to 20 hrs by two-fold serial microbroth dilution method", "type": "functional, organism-based", "conditions": "time 16-20 hrs", "summary_of_the_method": "as §1"}, "Proteus sp.": {"system": "Proteus sp.", "experiment": "Antibacterial activity against ampicillin/cefotaxime/tetracycline/ceftriaxone/fosfomycin-resistant Proteus sp. O14 assessed as inhibition of bacterial growth measured after 16 to 20 hrs by two-fold serial microbroth dilution method", "type": "functional, organism-based", "conditions": "time 16-20 hrs", "summary_of_the_method": "as §2"}, "HEK293 [5]": {"system": "HEK293", "experiment": "Induction of cell cycle arrest in human HEK293 cells assessed as increase in accumulation of cells at S phase at 71 uM after 24 hrs by propidium iodide staining based flow cytometry", "conditions": "hek293, 24 h", "summary_of_the_method": "(§3)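 Cell-cycle profiling of HEK293 cells treated with compound or vehicle (0.1% DMSO). Cells harvested (400 × g, 5 min) and fixed in ice-cold 70% ethanol for 24 h at −20 °C. Washed in PBS, treated with RNase A (0.5 mg/ml, 5 min, room temperature), then stained with propidium iodide (50 µg/ml, 30 min). DNA content read by flow cytometry on a linear scale. At least duplicate; mean ± S.E.M.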"}, "Klebsiella oxytoca": {"system": "Klebsiella oxytoca", "experiment": "Antibacterial activity against Klebsiella oxytoca R48 assessed as inhibition of bacterial growth measured after 16 to 20 hrs by two-fold serial microbroth dilution method", "type": "functional, organism-based", "conditions": "time 16-20 hrs", "summary_of_the_method": "as §1"}, "Pseudomonas aeruginosa [6]": {"system": "Pseudomonas aeruginosa", "experiment": "Antibacterial activity against ampicillin/cefotaxime-resistant Pseudomonas aeruginosa ATCC 27853 assessed as inhibition of bacterial growth measured after 16 to 20 hrs by two-fold serial microbroth dilution method", "type": "functional, organism-based", "conditions": "time 16-20 hrs", "summary_of_the_method": "as §2"}, "Klebsiella pneumoniae": {"system": "Klebsiella pneumoniae", "experiment": "Antibacterial activity against ampicillin/fosfomycin-resistant Klebsiella pneumonia 181210171-2 assessed as inhibition of bacterial growth measured after 16 to 20 hrs by two-fold serial microbroth dilution method", "type": "functional, organism-based", "conditions": "time 16-20 hrs", "summary_of_the_method": "as §2"}, "Klebsiella aerogenes": {"system": "Klebsiella aerogenes", "experiment": "Antibacterial activity against Enterobacter aerogenes R41 assessed as inhibition of bacterial growth measured after 16 to 20 hrs by two-fold serial microbroth dilution method", "type": "functional, organism-based", "conditions": "time 16-20 hrs", "summary_of_the_method": "as §1"}, "Hafnia alvei": {"system": "Hafnia alvei", "experiment": "Antibacterial activity against Ampicillin resistant Hafnia alvei O31 assessed as inhibition of bacterial growth measured after 16 to 20 hrs by two-fold serial microbroth dilution method", "type": "functional, organism-based", "conditions": "time 16-20 hrs", "summary_of_the_method": "as §2"}, "Candida albicans": {"system": "Candida albicans", "experiment": "Antibacterial activity against ampicillin/cefotaxime/tetracycline/ceftriaxone/fosfomycin-resistant Candida albicans 181210169-1 assessed as inhibition of fungal growth measured after 16 to 20 hrs by two-fold serial microbroth dilution method", "type": "functional, organism-based", "conditions": "time 16-20 hrs", "summary_of_the_method": "as §2"}, "Enterobacter cloacae": {"system": "Enterobacter cloacae", "experiment": "Antibacterial activity against ampicillin/cefotaxime/tetracycline/ceftriaxone-resistant Enterobacter cloacae O3 assessed as inhibition of bacterial growth measured after 16 to 20 hrs by two-fold serial microbroth dilution method", "type": "functional, organism-based", "conditions": "time 16-20 hrs", "summary_of_the_method": "as §2"}, "Pseudomonas aeruginosa [7]": {"system": "Pseudomonas aeruginosa", "experiment": "Antibacterial activity against Pseudomonas aeruginosa R42 assessed as inhibition of bacterial growth measured after 16 to 20 hrs by two-fold serial microbroth dilution method", "type": "functional, organism-based", "conditions": "time 16-20 hrs", "summary_of_the_method": "as §1"}, "HEK293 [8]": {"system": "HEK293", "experiment": "Induction of cell cycle arrest in human HEK293 cells assessed as increase in accumulation of apoptotic cells at sub G1 phase at 71 uM measured after 48 hrs by propidium iodide staining based flow cytometry", "conditions": "hek293, 48 h", "summary_of_the_method": "as §3"}, "[9]": {"experiment": "Selectivity index, ratio of CC50 for human HEK293 cells to MIC for antibacterial activity against Escherichia coli", "type": "toxicity", "conditions": "read-out: Selectivity Index"}}, "note": "The source made the active and inactive calls. The calls are words filed in the database; no cut-off is given here.", "data": [{"compound": "CCn1c(O)c(C(=O)CC2c3c(cc4c(c3OC)OCO4)CCN2C)c(=O)n(CC)c1=S", "note": "(stereo not drawn)", "values": [{"measurement": "Activity", "setting": "Aeromonas", "result": "inactive"}, {"measurement": "CC50 at 28 h", "setting": "[1]", "result": 71, "unit": "µM"}, {"measurement": "Activity", "setting": "Escherichia coli [2]", "result": "inactive"}, {"measurement": "Activity", "setting": "Citrobacter koseri", "result": "inactive"}, {"measurement": "Activity", "setting": "Staphylococcus aureus", "result": "Active"}, {"measurement": "Activity", "setting": "Bacillus subtilis", "result": "Active"}, {"measurement": "Activity", "setting": "Morganella morganii", "result": "inactive"}, {"measurement": "MIC", "setting": "Escherichia coli [3]", "result": 13.5, "unit": "µM"}, {"measurement": "Activity", "setting": "Proteus vulgaris", "result": "inactive"}, {"measurement": "Activity", "setting": "Escherichia coli [4]", "result": "inactive"}, {"measurement": "Activity", "setting": "Enterobacter", "result": "inactive"}, {"measurement": "Activity", "setting": "Proteus sp.", "result": "inactive"}, {"measurement": "Activity", "setting": "HEK293 [5]", "result": "Toxic"}, {"measurement": "Activity", "setting": "Klebsiella oxytoca", "result": "inactive"}, {"measurement": "Activity", "setting": "Pseudomonas aeruginosa [6]", "result": "inactive"}, {"measurement": "Activity", "setting": "Klebsiella pneumoniae", "result": "inactive"}, {"measurement": "Activity", "setting": "Klebsiella aerogenes", "result": "inactive"}, {"measurement": "Activity", "setting": "Hafnia alvei", "result": "inactive"}, {"measurement": "Activity", "setting": "Candida albicans", "result": "inactive"}, {"measurement": "Activity", "setting": "Enterobacter cloacae", "result": "inactive"}, {"measurement": "Activity", "setting": "Pseudomonas aeruginosa [7]", "result": "inactive"}, {"measurement": "Activity", "setting": "HEK293 [8]", "result": "Toxic"}, {"measurement": "selectivity ratio", "setting": "[9]", "result": 5.5}]}]}
